Results as given in ChEMBL document CHEMBL4831543, “Design of Transmembrane Mimetic Structural Probes to Trap Different Stages of γ-Secretase-Substrate Interaction” (J Med Chem, 2021).
Active and inactive are the calls of the source. No cut-off for these calls is given here.

How the values were obtained:
[1] = target: T1, Gamma-secretase (Homo sapiens) (UniProt Q96BI3+Q9NZ42+Q8WW43+P49768+Q92542+P49810); assay: Inhibition of HPI-Bpa-Bt labelling of gamma secretase (unknown origin) expressed in HEK293 cells at 10 uM preincubated for 1.5 hrs followed by irradiation for 30 mins by Western blot analysis; assay type: cell-based; conditions: time 2.0 hrs
Method in brief: (§1)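 Purified γ-secretase, 2 nM, preincubated 30 min at 37 °C in assay buffer (50 mM HEPES pH 7.0, 150 mM NaCl, 0.025% DOPC, 0.1% DOPE, 0.25% CHAPSO). Biotinylated photoprobe added at 1 μM, with or without 10 μM competitor, for 1.5 h at 37 °C. UV 350 nm for 30 min on ice, streptavidin pull-down, six washes. Presenilin-1 NTF detected by western blot.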

[2] = target: T1, Gamma-secretase (Homo sapiens); assay: Inhibition of TSA-Bpa-Bt labelling of gamma secretase (unknown origin) expressed in HEK293 cells at 10 uM preincubated for 1.5 hrs followed by irradiation for 30 mins by Western blot analysis; assay type: cell-based; conditions: time 2.0 hrs; method in brief: as §1
[3] = target: T1, Gamma-secretase (Homo sapiens); assay: Competitive inhibition of TSA 1 binding to gamma secretase (unknown origin); assay type: protein-complex assay
Method in brief: (§2)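 Cross-competition kinetics using the standard activity assay. Purified γ-secretase from suspension HEK293 cells, expressed from a tetracistronic vector, in detergent-lipid buffer (HEPES pH 7.0, DOPC, DOPE, CHAPSO). Varying concentrations of two inhibitors titrated against each other, with C100Flag held at 0.50 μM. Aβ40 measured by sandwich ELISA. Data plotted as reciprocal plots and fit to a two-inhibitor equation.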

Gamma-secretase [4] = assay: Inhibition of gamma secretase (unknown origin) expressed in HEK293 cells assessed as reduction of A-beta40 levels using C100-FLAG as substrate incubated for 2 hrs by sandwich ELISA; assay type: cell-based, Homo sapiens
[5] = target: T1, Gamma-secretase (Homo sapiens); assay: Competitive inhibition of HPI 2 binding to gamma secretase (unknown origin); assay type: protein-complex assay; method in brief: as §2
Gamma-secretase [6] = assay: Noncompetitive inhibition of gamma secretase (unknown origin) expressed in HEK293 cells assessed as reduction of A-beta40 levels using varying level of C100-FLAG as substrate incubated for 2 hrs by double reciprocal plot analysis; assay type: cell-based, Homo sapiens
Method in brief: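 1 nM purified γ-secretase from suspension HEK293 cells (tetracistronic pMLINK) in HEPES pH 7.0, NaCl, DOPC, DOPE, 0.25% CHAPSO. Preincubated 30 min at 37 °C, then given inhibitor in DMSO (2% final) with C100Flag at 0–4.5 μM. Reaction run 2 h at 37 °C; Aβ40 read by sandwich ELISA. Ki obtained by fitting to a noncompetitive inhibition equation.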

CC[C@H](C)[C@H](NC(=O)[C@@H](NC(=O)[C@@H](NC(=O)C(C)(C)NC(=O)CNC(=O)[C@@H](NC(=O)OC(C)(C)C)C(C)C)C(C)C)C(C)C)C(=O)NC(C)(C)C(=O)N[C@@H](Cc1ccccc1)C(=O)N[C@H](C(=O)NC(C)(C)C(=O)NCC(=O)NCC(=O)NCC(=O)N[C@H](C(=O)N[C@@H](Cc1ccccc1)[C@H](O)CN(Cc1ccccc1)C(=O)N[C@@H](CC(C)C)C(=O)N[C@H](C(N)=O)C(C)C)C(C)C)C(C)C
inhibition [1]: Active
inhibition [2]: Active

CC[C@H](C)[C@H](NC(=O)[C@@H](NC(=O)[C@@H](NC(=O)C(C)(C)NC(=O)CNC(=O)[C@@H](NC(=O)OC(C)(C)C)C(C)C)C(C)C)C(C)C)C(=O)NC(C)(C)C(=O)N[C@@H](Cc1ccccc1)C(=O)N[C@H](C(=O)NC(C)(C)C(=O)OC)C(C)C
inhibition [1]: Active
inhibition [2]: inactive
inhibition [3]: inactive

CC[C@H](C)[C@H](NC(=O)[C@@H](NC(=O)[C@@H](NC(=O)C(C)(C)NC(=O)CNC(=O)[C@@H](NC(=O)OC(C)(C)C)C(C)C)C(C)C)C(C)C)C(=O)NC(C)(C)C(=O)N[C@H](C(=O)N[C@H](C(=O)NC(C)(C)C(=O)NCCCCC(=O)N[C@H](C(=O)N[C@@H](Cc1ccccc1)[C@H](O)CN(Cc1ccccc1)C(=O)N[C@@H](CC(C)C)C(=O)N[C@H](C(N)=O)C(C)C)C(C)C)C(C)C)[C@@H](C)O
IC50 (Gamma-secretase [4]): 3.2 nM

COC(=O)[C@@H](NC(=O)[C@H](CC(C)C)NC(=O)N(Cc1ccccc1)C[C@@H](O)[C@H](Cc1ccccc1)NC(=O)[C@@H](NC(=O)OC(C)(C)C)C(C)C)C(C)C
inhibition [5]: inactive
inhibition [1]: inactive
inhibition [2]: Active

CC[C@H](C)[C@H](NC(=O)[C@@H](NC(=O)[C@@H](NC(=O)C(C)(C)NC(=O)CNC(=O)[C@@H](NC(=O)OC(C)(C)C)C(C)C)C(C)C)C(C)C)C(=O)NC(C)(C)C(=O)N[C@H](C(=O)N[C@H](C(=O)NC(C)(C)C(=O)NCCCCCCCCCCCC(=O)N[C@H](C(=O)N[C@@H](Cc1ccccc1)[C@H](O)CN(Cc1ccccc1)C(=O)N[C@@H](CC(C)C)C(=O)N[C@H](C(N)=O)C(C)C)C(C)C)C(C)C)[C@@H](C)O
IC50 (Gamma-secretase [4]): 0.87 nM

CC[C@H](C)[C@H](NC(=O)[C@@H](NC(=O)[C@@H](NC(=O)C(C)(C)NC(=O)CNC(=O)[C@@H](NC(=O)OC(C)(C)C)C(C)C)C(C)C)C(C)C)C(=O)NC(C)(C)C(=O)N[C@H](C(=O)N[C@H](C(=O)NC(C)(C)C(=O)N[C@H](C(=O)N[C@@H](Cc1ccccc1)[C@H](O)CN(Cc1ccccc1)C(=O)N[C@@H](CC(C)C)C(=O)N[C@H](C(N)=O)C(C)C)C(C)C)C(C)C)[C@@H](C)O
IC50 (Gamma-secretase [4]): 7.5 nM

CC[C@H](C)[C@H](NC(=O)[C@@H](NC(=O)[C@@H](NC(=O)C(C)(C)NC(=O)CNC(=O)[C@@H](NC(=O)OC(C)(C)C)C(C)C)C(C)C)C(C)C)C(=O)NC(C)(C)C(=O)N[C@H](C(=O)N[C@H](C(=O)NC(C)(C)C(=O)NCCCCCCC(=O)N[C@H](C(=O)N[C@@H](Cc1ccccc1)[C@H](O)CN(Cc1ccccc1)C(=O)N[C@@H](CC(C)C)C(=O)N[C@H](C(N)=O)C(C)C)C(C)C)C(C)C)[C@@H](C)O
IC50 (Gamma-secretase [4]): 1.5 nM

CC[C@H](C)[C@H](NC(=O)[C@@H](NC(=O)[C@@H](NC(=O)C(C)(C)NC(=O)CNC(=O)[C@@H](NC(=O)OC(C)(C)C)C(C)C)C(C)C)C(C)C)C(=O)NC(C)(C)C(=O)N[C@H](C(=O)N[C@H](C(=O)NC(C)(C)C(=O)NCCCCCCCCC(=O)N[C@H](C(=O)N[C@@H](Cc1ccccc1)[C@H](O)CN(Cc1ccccc1)C(=O)N[C@@H](CC(C)C)C(=O)N[C@H](C(N)=O)C(C)C)C(C)C)C(C)C)[C@@H](C)O
IC50 (Gamma-secretase [4]): 1.1 nM

CC[C@H](C)[C@H](NC(=O)[C@@H](NC(=O)[C@@H](NC(=O)C(C)(C)NC(=O)CNC(=O)[C@@H](NC(=O)OC(C)(C)C)C(C)C)C(C)C)C(C)C)C(=O)NC(C)(C)C(=O)N[C@H](C(=O)N[C@H](C(=O)NC(C)(C)C(=O)OC)C(C)C)[C@@H](C)O
IC50 (Gamma-secretase [4]): 34.8 nM

CC[C@H](C)[C@H](NC(=O)[C@@H](NC(=O)[C@@H](NC(=O)C(C)(C)NC(=O)CNC(=O)[C@@H](NC(=O)OC(C)(C)C)C(C)C)C(C)C)C(C)C)C(=O)NC(C)(C)C(=O)N[C@H](C(=O)N[C@H](C(=O)NC(C)(C)C(=O)NCCCCCCCCCCC(=O)N[C@H](C(=O)N[C@@H](Cc1ccccc1)[C@H](O)CN(Cc1ccccc1)C(=O)N[C@@H](CC(C)C)C(=O)N[C@H](C(N)=O)C(C)C)C(C)C)C(C)C)[C@@H](C)O
Ki (Gamma-secretase [6]): 0.65 nM
IC50 (Gamma-secretase [4]): 0.7 nM

CC[C@H](C)C(NC(=O)[C@@H](NC(=O)C(C)(C)NC(=O)[C@@H](NC(=O)[C@H](Cc1ccccc1)NC(=O)C(C)(C)NC(=O)[C@@H](NC(=O)[C@@H](NC(=O)[C@@H](NC(=O)C(C)(C)NC(=O)CNC(=O)[C@@H](NC(=O)OC(C)(C)C)C(C)C)C(C)C)C(C)C)[C@@H](C)CC)C(C)C)C(C)C)C(=O)N[C@H](C(=O)N[C@H](C(=O)N[C@@H](Cc1ccccc1)[C@H](O)CN(Cc1ccccc1)C(=O)N[C@@H](CC(C)C)C(=O)N[C@H](C(N)=O)C(C)C)C(C)C)C(C)C (some centres not stated)
IC50 (Gamma-secretase [4]): 58.9 nM

CC[C@H](C)[C@@H](NC(=O)[C@H](NC(=O)[C@H](NC(=O)C(C)(C)NC(=O)CNC(=O)[C@H](NC(=O)OC(C)(C)C)C(C)C)C(C)C)C(C)C)C(=O)NC(C)(C)C(=O)N[C@@H](C(=O)N[C@@H](C(=O)NC(C)(C)C(=O)NCCCCCCCCCCC(=O)N[C@H](C(=O)N[C@@H](Cc1ccccc1)[C@H](O)CN(Cc1ccccc1)C(=O)N[C@@H](CC(C)C)C(=O)N[C@H](C(N)=O)C(C)C)C(C)C)C(C)C)[C@@H](C)O
inhibition [5]: Active
inhibition [1]: Active
inhibition [2]: Active
inhibition [3]: Active

CC[C@H](C)[C@H](NC(=O)[C@@H](NC(=O)[C@@H](NC(=O)C(C)(C)NC(=O)CNC(=O)[C@@H](NC(=O)OC(C)(C)C)C(C)C)C(C)C)C(C)C)C(=O)NC(C)(C)C(=O)N[C@H](C(=O)N[C@H](C(=O)NC(C)(C)C(=O)NCCC(=O)N[C@H](C(=O)N[C@@H](Cc1ccccc1)[C@H](O)CN(Cc1ccccc1)C(=O)N[C@@H](CC(C)C)C(=O)N[C@H](C(N)=O)C(C)C)C(C)C)C(C)C)[C@@H](C)O
IC50 (Gamma-secretase [4]): 6 nM
